The target of assay [1] is Sigma non-opioid intracellular receptor 1 (Cavia porcellus, UniProt Q60492). Kind of assay: Displacement of [3H](+)-pentazocine from sigma 1 receptor in guinea pig brain membranes measured after 120 mins by scintillation counting method. The assay is classed as cell membranes, Membrane. A general note: Displacement assays read how much labelled ligand stays bound in the presence of the test substance.

Assay [2] addresses T1, Sigma intracellular receptor 2 (Rattus norvegicus, UniProt Q5U3Y7).
T1 sequence (Q5U3Y7 whole entry): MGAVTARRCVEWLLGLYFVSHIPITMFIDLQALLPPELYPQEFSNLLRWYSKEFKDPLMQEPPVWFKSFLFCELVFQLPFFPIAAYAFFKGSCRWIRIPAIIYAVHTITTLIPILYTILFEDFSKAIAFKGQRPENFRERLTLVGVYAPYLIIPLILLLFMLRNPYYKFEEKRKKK
Kind of assay: Displacement of [3H]DTG from sigma 2 receptor in Wistar Han rat liver membranes measured after 120 mins by scintillation counting method. The assay is classed as cell membranes, Membrane.

For assay [3], the system named is Mus musculus. Nature of the assay: Cognitive enhancing effect in dizocilpine induced amnesia Swiss mouse model assessed as reduction in memory impairment at 0.03 to 0.3 mg/kg, ip pretreated for 10 mins followed by dizocilpine addition measured after 20 mins by Y-maze test. As to conditions: dose 0.03-0.3 mg/kg, time 30.0 min. The assay is classed as functional, organism-based. In a few lines: (§1)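 Male Swiss OF-1 mice, 7–9 weeks old, n = 12–16 per group. Test drug given ip in saline 10 min before dizocilpine (0.15 mg/kg ip), which was given 20 min before the Y-maze session or passive avoidance training. NE-100 (1 mg/kg ip) was given at the same time as the test drug where used. Read-outs were Y-maze alternation and step-through latency at 24 h retention. Statistics were ANOVA with Dunnett's test, or Dunn's test for latency.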

For assay [4], the system named is Mus musculus. Nature of the assay: Cognitive enhancing effect in dizocilpine induced amnesia Swiss mouse model assessed as increase in latency time at 0.03 to 0.3 mg/kg, ip pretreated for 10 mins followed by dizocilpine addition measured after 20 mins by step-through passive avoidance test. The assay is classed as functional, organism-based. As to conditions: dose 0.03-0.3 mg/kg, time 30.0 min. In a few lines: as §1

In assay [5] the test system is Mus musculus. Kind of assay: Cognitive enhancing effect in dizocilpine induced amnesia Swiss mouse model assessed as reduction in memory impairment at 0.03 to 0.3 mg/kg, ip pretreated for 10 mins followed by dizocilpine addition in presence of NE-100 measured after 20 mins by Y-maze test. The assay is classed as functional, organism-based. As to conditions: dose 0.03-0.3 mg/kg, time 30.0 min. In a few lines: as §1

The subject of a further assay is C6. Nature of the assay: Cytotoxicity against rat C6 cells assessed as cell viability measured after 48 hrs by MTT assay. The assay is classed as functional, cell-based. Particulars: C6, 48 h. (Tetrazolium assays rely on reduction of a dye to a coloured formazan, in cell work by metabolically active cells.)
For a further assay, the system named is SH-SY5Y. Kind of assay: Cytotoxicity against human SH-SY5Y cells assessed as cell viability measured after 48 hrs by MTT assay. The assay is classed as functional, cell-based. In a few lines:
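SH-SY5Y cells grown in MEM/Ham's F12 (1:1) with 10% FBS, glutamine and pen-strep at 37 °C, 5% CO2. Seeded at 25,000 cells/well and dosed the next day at 1–100 μM for 48 h. Solvent controls included. MTT 0.5 mg/mL for 3–4 h, formazan dissolved in DMSO/EtOH, absorbance read at 570/630 nm.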

The next assay deals with MCF7. Kind of assay: Cytotoxicity against human MCF7 cells assessed as cell viability measured after 48 hrs by MTT assay. The assay is classed as functional, cell-based. As to conditions: MCF7, 48 h. In a few lines: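 MCF7 cells grown in DMEM with 10% FBS, glutamine and pen-strep at 37 °C, 5% CO2. Seeded at 25,000 cells/well and dosed the next day at 1–100 μM for 48 h. Solvent controls included. MTT 0.5 mg/mL for 3–4 h, formazan dissolved in DMSO/EtOH, absorbance read at 570/630 nm.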

In assay [6] the test system is Mus musculus. Kind of assay: Cognitive enhancing effect in dizocilpine induced amnesia Swiss mouse model assessed as increase in latency time at 0.03 to 0.3 mg/kg, ip pretreated for 10 mins followed by dizocilpine addition in presence of NE-100 measured after 20 mins by step-through passive avoidance test. The assay is classed as functional, organism-based. Particulars: dose 0.03-0.3 mg/kg, time 30.0 min. Put shortly: as §1

In the next assay the test system is HepG2. Kind of assay: Cytotoxicity against human HepG2 cells assessed as cell viability measured after 48 hrs by MTT assay. The assay is classed as functional, cell-based. As to conditions: HepG2, 48 h. Put shortly: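 HepG2 cells grown in MEM with 10% FBS, glutamine, pen-strep and NEAA at 37 °C, 5% CO2. Seeded at 25,000 cells/well and dosed the next day at 1–100 μM for 48 h. Solvent controls (EtOH, DMSO) included. MTT 0.5 mg/mL for 3–4 h, formazan dissolved in DMSO/EtOH, absorbance read at 570/630 nm.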

Assay [7] has as its system Mus musculus. Nature of the assay: Cognitive enhancing effect in dizocilpine induced amnesia Swiss mouse model assessed as reduction in memory impairment at 1 to 10 mg/kg, ip pretreated for 10 mins followed by dizocilpine addition in presence of NE-100 measured after 20 mins by Y-maze test. The assay is classed as functional, organism-based. Particulars: dose 1-10 mg/kg, time 30.0 min. In a few lines:
as §1

The test system of assay [8] is Mus musculus. Kind of assay: Cognitive enhancing effect in dizocilpine induced amnesia Swiss mouse model assessed as increase in latency time at 1 to 10 mg/kg, ip pretreated for 10 mins followed by dizocilpine addition in presence of NE-100 measured after 20 mins by step-through passive avoidance test. The assay is classed as functional, organism-based. As to conditions: dose 1-10 mg/kg, time 30.0 min. In a few lines: as §1

For assay [9], the system named is Mus musculus. Nature of the assay: Cognitive enhancing effect in dizocilpine induced amnesia Swiss mouse model assessed as reduction in memory impairment at 1 to 10 mg/kg, ip pretreated for 10 mins followed by dizocilpine addition measured after 20 mins by Y-maze test. The assay is classed as functional, organism-based. As to conditions: dose 1-10 mg/kg, time 30.0 min. In a few lines: as §1

Assay [10] has as its system Mus musculus. Nature of the assay: Cognitive enhancing effect in dizocilpine induced amnesia Swiss mouse model assessed as increase in latency time at 1 to 10 mg/kg, ip pretreated for 10 mins followed by dizocilpine addition measured after 20 mins by step-through passive avoidance test. The assay is classed as functional, organism-based. Particulars: dose 1-10 mg/kg, time 30.0 min. Put shortly:
as §1

Active and inactive are the calls of the source. The rule behind the calls is not given here.

Broadly, the Ki is the equilibrium dissociation constant of an inhibitor or competing ligand from its target. Lower therefore signals a stronger hold on the target. A word on the EC50: it is the midpoint of the concentration-response curve.

Chain of Sigma non-opioid intracellular receptor 1 (Q60492 whole entry): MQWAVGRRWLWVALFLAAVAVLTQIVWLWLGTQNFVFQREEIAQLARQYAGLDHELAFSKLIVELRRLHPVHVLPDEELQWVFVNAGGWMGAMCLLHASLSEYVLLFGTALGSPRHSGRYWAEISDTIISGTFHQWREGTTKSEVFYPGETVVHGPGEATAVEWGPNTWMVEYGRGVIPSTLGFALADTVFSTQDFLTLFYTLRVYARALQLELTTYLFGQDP

Turning to `COc1ccc(OCCN2[C@H](C)CCC[C@@H]2C)cc1`, the figures for the Ki in assay [1] and in assay [2] were 379 nM and 636 nM, respectively.

On to `CC1CCN(CCOc2ccc(Cl)cc2)CC1`, for which the result in the assay on Mus musculus [3] and in the assay on Mus musculus [4] was Active. The outcome in the assay on Mus musculus [5] and with Mus musculus [6] was inactive. The EC50 in the assay on C6, with SH-SY5Y, in the assay with MCF7 and in the assay on HepG2 was greater than 100000 nM each time. In assay [2], this molecule returned a Ki of 239 nM.

For the molecule `C[C@@H]1CCCCN1CCOc1ccc(Cl)cc1`, the inhibitory constant (Ki) is 20.6 nM in assay [1] and 77.8 nM in assay [2].

Regarding `COc1ccc(OCCN2CCC(C)CC2)cc1`, the concentration giving a half-maximal response (EC50) with C6, with SH-SY5Y, in the assay on MCF7 and in the assay on HepG2 was greater than 100000 nM in each case. The outcome in the assay on Mus musculus [7] and with Mus musculus [8] was inactive. In addition, the Ki turned out to be 0.89 nM in assay [1] and 170 nM in assay [2]. The result in the assay with Mus musculus [9] and in the assay on Mus musculus [10] was Active.

For the molecule `COc1ccc(OCCN2CCCC[C@H]2C)cc1`, the Ki worked out at 35.9 nM in assay [1] and 300 nM in assay [2].

With `COc1ccc(OC[C@@H](C)N2CCC(C)CC2)cc1`, the EC50 in the assay with C6 is greater than 100000 nM. Moreover, the Ki in assay [1] was 1.16 nM; in [2], 187 nM.

On to `C[C@H]1CCCCN1CCOc1ccc(Cl)cc1`, for which the results for the Ki in [1] and in assay [2] were 16.6 nM and 69.8 nM, respectively.

Take `COc1ccc(OC[C@H](C)N2CCC(C)CC2)cc1`: the figures for the Ki in assay [1] and in assay [2] were 1.49 nM and 723 nM, respectively.

For the molecule `COc1ccc(OCCCN2[C@H](C)CCC[C@@H]2C)cc1`, the Ki stood at 23.5 nM in assay [1] and 52.5 nM in assay [2].

Take `C[C@@H]1CCC[C@H](C)N1CCOc1ccc(Cl)cc1`: the Ki in assay [1] is 59.4 nM; in assay [2] it was 116 nM.

For the molecule `C[C@@H]1CCC[C@H](C)N1CCCOc1ccc(Cl)cc1`, the Ki in [1] is 4.43 nM; in assay [2] it was 17.2 nM.

For `COc1ccc(OCCN2C(C)(C)CCCC2(C)C)cc1`, the EC50 in the assay with C6 is greater than 100000 nM. Further, the Ki is greater than 5000 nM in assay [1] and 809 nM in assay [2].

For the molecule `COc1ccc(OCCN2CCCC[C@@H]2C)cc1`, the figures for the inhibition constant (Ki) in assay [1] and in assay [2] were 43.4 nM and 175 nM, respectively.

For the molecule `CC1CCN([C@@H](C)COc2ccc(Cl)cc2)CC1`, the Ki is 0.34 nM in assay [1] and 186 nM in assay [2].

For the molecule `CC1(C)CCCC(C)(C)N1CCOc1ccc(Cl)cc1`, the EC50 in the assay on C6 is greater than 100000 nM. The inhibitory constant (Ki) in [1] was greater than 5000 nM; in [2], 411 nM.

Take `CC1CCN([C@H](C)COc2ccc(Cl)cc2)CC1`: the EC50 with C6 is greater than 100000 nM. Moreover, the results for the Ki in assay [1] and in [2] were 1.18 nM and 52.3 nM, respectively.

Values taken from ChEMBL document CHEMBL5046239, “Development of novel phenoxyalkylpiperidines as high-affinity Sigma-1 (σ1) receptor ligands with potent anti-amnesic effect” (Eur J Med Chem, 2022).
